Measurements reported in ChEMBL document CHEMBL4406857, “Discovery of new small molecule inhibitors targeting isocitrate dehydrogenase 1 (IDH1) with blood-brain barrier penetration” (Eur J Med Chem, 2019).
pIC50: −log10 of the molar value.

Experiments:
[1] = target: Isocitrate dehydrogenase [NADP] cytoplasmic (Homo sapiens, UniProt O75874); experiment: (§1) Inhibition of wild type recombinant human C-terminal His8-tagged IDH1 expressed in Escherichia coli BL21 assessed as reduction in NADP consumption using DL-isocitrate as substrate preincubated for 60 mins followed by substrate addition and measured for 60 mins in presence of NADP by diaphorase/resazurin-based fluorescence assay
Sequence of Isocitrate dehydrogenase [NADP] cytoplasmic (Homo sapiens, UniProt O75874) (O75874 whole entry): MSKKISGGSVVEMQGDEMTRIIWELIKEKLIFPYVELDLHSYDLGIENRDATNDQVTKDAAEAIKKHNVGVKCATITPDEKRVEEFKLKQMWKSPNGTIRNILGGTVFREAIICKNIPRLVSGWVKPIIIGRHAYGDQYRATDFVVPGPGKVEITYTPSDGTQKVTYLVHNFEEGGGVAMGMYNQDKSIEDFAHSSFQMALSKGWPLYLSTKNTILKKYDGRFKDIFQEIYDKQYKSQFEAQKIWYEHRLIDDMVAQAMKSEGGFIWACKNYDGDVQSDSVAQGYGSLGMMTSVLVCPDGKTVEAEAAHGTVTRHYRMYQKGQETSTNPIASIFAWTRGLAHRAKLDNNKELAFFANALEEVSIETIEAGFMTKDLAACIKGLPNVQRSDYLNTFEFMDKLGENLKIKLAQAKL

[2] = target: T1, Isocitrate dehydrogenase [NADP] cytoplasmic (Homo sapiens, UniProt O75874, R132C); experiment: as §1, with “of” for “of wild type”, “IDH1 R132C mutant” for “IDH1”, “NADPH” for “NADP”, “alpha-ketoglutarate” for “DL-isocitrate”
T1 sequence (O75874 2-414 R132C limits assumed): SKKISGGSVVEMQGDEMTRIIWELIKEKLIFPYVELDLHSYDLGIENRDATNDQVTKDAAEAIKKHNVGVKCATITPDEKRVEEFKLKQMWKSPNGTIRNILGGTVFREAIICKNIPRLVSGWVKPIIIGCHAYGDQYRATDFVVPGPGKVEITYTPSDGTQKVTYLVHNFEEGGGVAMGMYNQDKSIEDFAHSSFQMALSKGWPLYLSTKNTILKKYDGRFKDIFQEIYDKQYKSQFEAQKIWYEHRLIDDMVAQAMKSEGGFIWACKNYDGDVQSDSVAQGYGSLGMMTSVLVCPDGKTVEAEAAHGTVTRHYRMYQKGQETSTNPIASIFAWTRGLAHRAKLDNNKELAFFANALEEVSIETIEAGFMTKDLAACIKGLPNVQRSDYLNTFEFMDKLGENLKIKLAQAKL

[3] = target: Isocitrate dehydrogenase [NADP] cytoplasmic (Homo sapiens, UniProt O75874, R132H); experiment: Inhibition of recombinant human C-terminal His8-tagged IDH1 R132H mutant expressed in Escherichia coli BL21 assessed as reduction in NADPH consumption using alpha-ketoglutarate as substrate preincubated for 60 mins followed by substrate addition measured for 60 mins in presence of NADPH by diaphorase/resazurin-based assay
Sequence of Isocitrate dehydrogenase [NADP] cytoplasmic (Homo sapiens, UniProt O75874, R132H) (O75874 2-414 R132H limits assumed): as the sequence (O75874 2-414 R132C limits assumed) above, with C131H counted along it

[4] = target: T1, Isocitrate dehydrogenase [NADP] cytoplasmic; experiment: Inhibition of IDH1 R132C mutant in human HT1080 cells assessed as reduction in 2-HG production incubated with compound for 48 hrs by D2HG assay kit based fluorescence assay; assay type: cell-based
[5] = Clearance in ICR mouse at 1 mg/kg, iv measured upto 24 hrs by LCMS analysis; assay type: ADME, organism-based; details: in vivo
Outline: (§2)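 Male ICR mice (6-8 weeks, 20-25 g), nine animals, dosed 1 mg/kg by slow intravenous injection or 5 mg/kg orally. Blood sampled into EDTA at 5 min (iv only), 15 min, 30 min, 1, 2, 4, 8 and 24 h. Plasma stored at -20 °C, prepared by acetonitrile protein precipitation with dexamethasone internal standard, and analysed for parent compound. Values are means of three replicates.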

[6] = Volume of distribution at steady state in ICR mouse at 1 mg/kg, iv measured upto 24 hrs by LCMS analysis; assay type: ADME, organism-based; details: in vivo, read-out: Vdss; outline: as §2
[7] = Half life in ICR mouse at 1 mg/kg, iv measured upto 24 hrs by LCMS analysis; assay type: ADME, organism-based; details: in vivo; outline: as §2
[8] = AUC in ICR mouse at 1 mg/kg, iv measured upto 24 hrs by LCMS analysis; assay type: ADME, organism-based; parameters: time < 24 hr, dose 1 mg/kg, route intravenous; details: in vivo; outline: as §2
[9] = Cmax in ICR mouse at 5 mg/kg, po measured upto 24 hrs by LCMS analysis; assay type: ADME, organism-based; parameters: dose 5 mg/kg, route oral; details: in vivo; outline: as §2
[10] = Half life in ICR mouse at 5 mg/kg, po measured upto 24 hrs by LCMS analysis; assay type: ADME, organism-based; details: in vivo; outline: as §2
[11] = AUC in ICR mouse at 5 mg/kg, po measured upto 24 hrs by LCMS analysis; assay type: ADME, organism-based; parameters: dose 5 mg/kg, time < 24 hr, route oral; details: in vivo; outline: as §2
[12] = Oral bioavailability in ICR mouse at 5 mg/kg measured upto 24 hrs by LCMS analysis; assay type: ADME, organism-based; details: in vivo; for bioavailability: ICR; outline: as §2

Row | pIC50 [1] | pIC50 [2] | pIC50 [3] | pIC50 [4] | clearance [5] [mL/min/kg] | Vd [6] [L/kg] | half-life [7] [h] | AUC at 24 h [8] [µM·h] | Cmax [9] [nM] | half-life [10] [h] | AUC at 24 h [11] [µM·h] | F ([12]; 24 h) [%] | bioavailability [12] [%] | Compound
1 | 5.55 | 8.03 | 8.57 | 7.92 | 30 | 5.2 | 2.1 | 1.02 | 1120 | 2.5 | 8.46 | 152 | – | C[C@H](Nc1nccc(N2C(=O)OC[C@@H]2[C@H](C)F)n1)c1ncn2c1COc1cc(C(F)(F)F)ccc1-2
2 | – | 8.03 | 9.00 | 7.90 | 109 | 3 | 0.5 | 0.312 | 730 | 2 | 1.65 | – | 109 | CC(C)[C@H]1COC(=O)N1c1ccnc(N[C@@H](C)c2ncn3c2CCc2cc(C(F)(F)F)ccc2-3)n1
3 | – | 7.35 | 7.32 | – | – | – | – | – | – | – | – | – | – | C[C@H](Nc1nccc(N2C(=O)OC[C@@H]2[C@H](C)F)n1)c1ncn2c1CCc1cc(F)ccc1-2
4 | – | 7.61 | 7.48 | – | – | – | – | – | – | – | – | – | – | C[C@H](Nc1nccc(N2C(=O)OC[C@@H]2[C@H](C)F)n1)c1ncn2c1COc1cc(C3CC3)ccc1-2
5 | – | 7.82 | 8.64 | 7.27 | 50 | 4.3 | 1.7 | 0.717 | 932 | 3.4 | 4.02 | – | 117 | C[C@H](Nc1nccc(N2C(=O)OC[C@@H]2[C@H](C)F)n1)c1ncn2c1CCc1cc(Cl)ccc1-2
6 | – | 6.92 | 6.92 | – | – | – | – | – | – | – | – | – | – | CC1Cc2cc(C(F)(F)F)ccc2-n2cnc([C@H](C)Nc3nccc(N4C(=O)OC[C@@H]4[C@H](C)F)n3)c21 (some centres undefined)

The remaining lines, values behind:

Row | Compound | pIC50 [1] | pIC50 [2] | pIC50 [3] | pIC50 [4] | clearance [5] [mL/min/kg] | Vd [6] [L/kg] | half-life [7] [h] | AUC at 24 h [8] [µM·h] | Cmax [9] [nM] | half-life [10] [h] | AUC at 24 h [11] [µM·h] | F ([12]; 24 h) [%] | bioavailability [12] [%]
7 | C[C@H](Nc1nccc(N2C(=O)OC[C@@H]2[C@H](C)F)n1)c1ncn2c1COc1cc(Cl)ccc1-2 | 5.15 | 7.84 | 8.66 | 7.22 | 39 | 2.3 | 1 | 0.917 | 1210 | 2.4 | 5.01 | – | 109
8 | CC(C)[C@@H]1N(c2ccnc(N[C@@H](C)c3ncn4c3CCc3cc(C(F)(F)F)ccc3-4)n2)C(=O)OC1(C)C | – | 7.73 | 7.29 | – | – | – | – | – | – | – | – | – | –
9 | CC1Cc2c([C@H](C)Nc3nccc(N4C(=O)OC[C@@H]4[C@H](C)F)n3)ncn2-c2ccc(C(F)(F)F)cc21 (some centres undefined) | – | 7.03 | 6.89 | – | – | – | – | – | – | – | – | – | –
10 | C[C@H](Nc1nccc(N2C(=O)OC[C@@H]2c2ccccc2)n1)c1ncn2c1CCc1cc(C(F)(F)F)ccc1-2 | – | 7.85 | 7.81 | – | – | – | – | – | – | – | – | – | –
11 | C[C@H](Nc1nccc(N2C(=O)OC[C@@H]2[C@H](C)F)n1)c1ncn2c1sc1cc(C(F)(F)F)ccc12 | – | 7.76 | 7.72 | – | – | – | – | – | – | – | – | – | –
12 | COc1ccc2c(c1)OCc1c([C@H](C)Nc3nccc(N4C(=O)OC[C@@H]4[C@H](C)F)n3)ncn1-2 | – | 6.81 | 7.21 | – | – | – | – | – | – | – | – | – | –
13 | C[C@H](Nc1nccc(N2C(=O)OC[C@@H]2[C@H](C)F)n1)c1ncn2c1CSc1cc(C(F)(F)F)ccc1-2 | – | 7.62 | 7.62 | – | – | – | – | – | – | – | – | – | –
